Source: ChEMBL document CHEMBL4052830, “Dual Nicotinic Acetylcholine Receptor α4β2 Antagonists/α7 Agonists: Synthesis, Docking Studies, and Pharmacological Evaluation of Tetrahydroisoquinolines and Tetrahydroisoquinolinium Salts” (J Med Chem, 2018)
Calls of active or inactive are those of the source. The rule behind the calls is not given here.

Key:
[1] = molecular target: T1, Neuronal acetylcholine receptor; alpha3/beta4 (Rattus norvegicus, UniProt P04757+P12392); test: Displacement of [3H]epibatidine from rat alpha3beta4 nAChR expressed in HEK293 cell membranes after 4 hrs by scintillation counting method
Summary of the method: (§1)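 Membranes from HEK293 lines stably expressing α3β4, α4β4 or α4β2 nAChR, [3H]epibatidine competition binding. Ki came from concentration-inhibition curves. Means of 3–5 experiments in duplicate.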

[2] = molecular target: T1, Neuronal acetylcholine receptor; alpha3/beta4; test: Antagonist activity at rat alpha3beta4 nAChR expressed in HEK293 cells assessed as inhibition of (S)-nicotine-induced […] response measured up to 90 secs by FMP assay; type: cell-based
Summary of the method: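 Rat α3β4 nAChR in stably expressing HEK293 cells, FLIPR Membrane Potential Blue assay. Antagonist mode against (S)-nicotine at EC70–EC90. IC50 derived from concentration-inhibition curves. Means of 3–5 experiments in duplicate.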

[3] = molecular target: T2, Neuronal acetylcholine receptor subunit alpha-7 (Homo sapiens, UniProt P36544); test: Antagonist activity at human alpha7 nAChR expressed in HEK293 cells co-expressing Ric-3/NACHO assessed as inhibition of ACh-induced calcium mobilization measured up to 90 secs in presence of PNU-120596 by FLIPR assay; type: cell-based
Summary of the method: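 Human α7 nAChR stably co-expressed with Ric-3/NACHO in HEK293 cells. Antagonist mode in the Ca2+/Fluo-4 assay: test ligand inhibits acetylcholine at EC70–EC90, with 3 μM PNU-120596 in the buffer. IC50 came from concentration-inhibition curves. Means of 3–5 experiments run in duplicate.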

[4] = molecular target: T2, Neuronal acetylcholine receptor subunit alpha-7; test: Agonist activity at human alpha7 nAChR expressed in HEK293 cells co-expressing Ric-3/NACHO assessed as induction of calcium mobilization measured up to 90 secs in presence of PNU-120596 by FLIPR assay; type: cell-based
Summary of the method: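 Human α7 nAChR stably co-expressed with Ric-3 and NACHO in HEK293 cells, Ca2+/Fluo-4 fluorescence assay. Assay buffer held 3 μM PNU-120596 (α7 PAM) to slow desensitization. Agonist concentration-response curves gave EC50 and Rmax. Means of 3–5 experiments run in duplicate.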

[5] = molecular target: Neuronal acetylcholine receptor; alpha4/beta2 (Rattus norvegicus, UniProt P09483+P12390); test: Displacement of [3H]epibatidine from rat alpha4beta2 nAChR expressed in HEK293 cell membranes after 4 hrs by scintillation counting method; summary of the method: as §1
[6] = molecular target: Neuronal acetylcholine receptor; alpha4/beta4 (Rattus norvegicus, UniProt P09483+P12392); test: Displacement of [3H]epibatidine from rat alpha4beta4 nAChR expressed in HEK293 cell membranes after 4 hrs by scintillation counting method; summary of the method: as §1
[7] = molecular target: Nicotinic acetylcholine receptor alpha-4/beta-2 (Mus musculus, UniProt Q8R493+Q9ERK7); test: Antagonist activity at mouse alpha4beta2 nAChR expressed in HEK293 cells assessed as inhibition of (S)-nicotine-induced […] response measured up to 90 secs by FMP assay; type: cell-based
Summary of the method: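 Mouse α4β2 nAChR in stably expressing HEK293T cells, FLIPR Membrane Potential Blue assay. IC50 came from concentration-inhibition curves. Means of 3–5 experiments in duplicate.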

[8] = molecular target: T2, Neuronal acetylcholine receptor subunit alpha-7; test: Agonist activity at human alpha7 nAChR expressed in HEK293 cells co-expressing Ric-3/NACHO assessed as induction of calcium mobilization at 0.3 to 3 uM measured up to 90 secs in presence of PNU-120596 by FLIPR assay; type: cell-based
[9] = molecular target: T2, Neuronal acetylcholine receptor subunit alpha-7; test: Agonist activity at human alpha7 nAChR expressed in HEK293 cells co-expressing Ric-3/NACHO assessed as induction of calcium mobilization at >= 10 uM measured up to 90 secs in presence of PNU-120596 by FLIPR assay; type: cell-based
[10] = molecular target: T2, Neuronal acetylcholine receptor subunit alpha-7; test: Agonist activity at human alpha7 nAChR expressed in HEK293 cells co-expressing Ric-3/NACHO assessed as induction of calcium mobilization at 30 uM measured up to 90 secs in presence of PNU-120596 by FLIPR assay; type: cell-based
Rattus norvegicus [11] = organism: Rattus norvegicus; test: Selectivity ratio of Ki for rat alpha4beta4 nAChR to Ki for rat alpha4beta2 nAChR
Rattus norvegicus [12] = organism: Rattus norvegicus; test: Selectivity ratio of Ki for rat alpha3beta4 nAChR to Ki for rat alpha4beta2 nAChR
[13] = molecular target: Neuronal acetylcholine receptor; alpha4/beta2 (Rattus norvegicus) (UniProt P09483+P12390); test: Potency index, ratio of DHbetaE Ki to test compound Ki for rat alpha4beta2 nAChR; type: protein-complex assay

Nicotinic acetylcholine receptor alpha-4/beta-2, sequence (Q9ERK7 whole entry): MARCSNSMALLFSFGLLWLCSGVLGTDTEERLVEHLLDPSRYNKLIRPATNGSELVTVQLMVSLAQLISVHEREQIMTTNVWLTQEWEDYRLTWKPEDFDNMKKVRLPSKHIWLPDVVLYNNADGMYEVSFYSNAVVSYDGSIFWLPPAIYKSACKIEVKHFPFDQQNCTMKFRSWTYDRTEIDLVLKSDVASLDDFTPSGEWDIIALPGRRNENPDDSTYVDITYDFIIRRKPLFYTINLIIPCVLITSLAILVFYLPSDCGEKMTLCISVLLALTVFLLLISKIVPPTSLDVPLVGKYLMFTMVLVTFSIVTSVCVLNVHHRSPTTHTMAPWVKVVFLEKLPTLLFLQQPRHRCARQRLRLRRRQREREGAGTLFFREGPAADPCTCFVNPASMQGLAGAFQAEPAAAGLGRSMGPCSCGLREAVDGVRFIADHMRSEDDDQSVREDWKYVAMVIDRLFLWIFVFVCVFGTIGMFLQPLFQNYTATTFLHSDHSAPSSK
Nicotinic acetylcholine receptor alpha-4/beta-2, sequence (Q8R493 whole entry): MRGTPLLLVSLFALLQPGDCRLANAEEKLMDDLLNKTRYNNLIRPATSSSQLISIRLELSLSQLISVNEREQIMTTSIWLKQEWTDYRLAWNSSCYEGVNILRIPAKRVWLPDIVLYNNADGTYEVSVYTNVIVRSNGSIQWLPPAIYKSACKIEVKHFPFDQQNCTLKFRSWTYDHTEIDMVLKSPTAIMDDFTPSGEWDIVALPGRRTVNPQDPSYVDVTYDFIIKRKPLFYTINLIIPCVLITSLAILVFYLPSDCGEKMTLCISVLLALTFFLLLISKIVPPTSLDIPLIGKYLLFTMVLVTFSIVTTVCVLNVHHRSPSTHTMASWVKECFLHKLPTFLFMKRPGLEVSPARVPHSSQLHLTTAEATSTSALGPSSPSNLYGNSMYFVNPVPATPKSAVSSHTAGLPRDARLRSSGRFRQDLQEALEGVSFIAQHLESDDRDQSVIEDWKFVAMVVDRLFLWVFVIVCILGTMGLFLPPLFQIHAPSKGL
Neuronal acetylcholine receptor; alpha4/beta4, sequence (P09483 whole entry): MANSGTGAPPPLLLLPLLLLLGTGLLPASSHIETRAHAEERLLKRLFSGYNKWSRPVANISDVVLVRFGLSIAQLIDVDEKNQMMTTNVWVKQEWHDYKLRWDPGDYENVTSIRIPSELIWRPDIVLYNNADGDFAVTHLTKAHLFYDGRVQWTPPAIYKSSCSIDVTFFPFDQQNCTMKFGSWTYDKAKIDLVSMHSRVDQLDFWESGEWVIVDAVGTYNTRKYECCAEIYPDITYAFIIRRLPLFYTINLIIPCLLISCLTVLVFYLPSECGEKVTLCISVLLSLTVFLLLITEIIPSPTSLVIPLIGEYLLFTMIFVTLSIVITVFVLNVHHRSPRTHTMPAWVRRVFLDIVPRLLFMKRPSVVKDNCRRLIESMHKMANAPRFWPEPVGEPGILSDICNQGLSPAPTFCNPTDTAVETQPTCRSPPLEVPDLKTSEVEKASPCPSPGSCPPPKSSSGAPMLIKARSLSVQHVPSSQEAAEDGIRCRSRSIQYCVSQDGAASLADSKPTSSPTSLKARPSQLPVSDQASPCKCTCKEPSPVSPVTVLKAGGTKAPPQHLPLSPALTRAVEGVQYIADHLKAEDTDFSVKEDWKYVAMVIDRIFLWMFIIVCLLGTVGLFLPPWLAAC
Neuronal acetylcholine receptor; alpha4/beta4, sequence (P12392 whole entry): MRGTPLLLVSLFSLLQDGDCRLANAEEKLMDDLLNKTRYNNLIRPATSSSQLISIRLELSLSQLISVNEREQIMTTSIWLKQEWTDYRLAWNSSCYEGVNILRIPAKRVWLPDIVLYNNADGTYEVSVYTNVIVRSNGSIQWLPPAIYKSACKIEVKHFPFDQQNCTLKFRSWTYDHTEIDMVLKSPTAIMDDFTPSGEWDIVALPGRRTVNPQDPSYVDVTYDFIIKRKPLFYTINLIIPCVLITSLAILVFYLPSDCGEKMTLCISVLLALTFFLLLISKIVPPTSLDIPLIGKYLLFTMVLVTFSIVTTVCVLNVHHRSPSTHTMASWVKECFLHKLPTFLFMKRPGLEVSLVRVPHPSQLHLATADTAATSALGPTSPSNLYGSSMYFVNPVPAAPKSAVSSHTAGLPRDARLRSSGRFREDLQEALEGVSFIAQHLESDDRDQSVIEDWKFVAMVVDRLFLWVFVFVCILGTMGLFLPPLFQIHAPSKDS
Neuronal acetylcholine receptor; alpha4/beta2, sequence (P09483 whole entry): as the sequence (P09483 whole entry) above
Neuronal acetylcholine receptor; alpha4/beta2, sequence (P12390 whole entry): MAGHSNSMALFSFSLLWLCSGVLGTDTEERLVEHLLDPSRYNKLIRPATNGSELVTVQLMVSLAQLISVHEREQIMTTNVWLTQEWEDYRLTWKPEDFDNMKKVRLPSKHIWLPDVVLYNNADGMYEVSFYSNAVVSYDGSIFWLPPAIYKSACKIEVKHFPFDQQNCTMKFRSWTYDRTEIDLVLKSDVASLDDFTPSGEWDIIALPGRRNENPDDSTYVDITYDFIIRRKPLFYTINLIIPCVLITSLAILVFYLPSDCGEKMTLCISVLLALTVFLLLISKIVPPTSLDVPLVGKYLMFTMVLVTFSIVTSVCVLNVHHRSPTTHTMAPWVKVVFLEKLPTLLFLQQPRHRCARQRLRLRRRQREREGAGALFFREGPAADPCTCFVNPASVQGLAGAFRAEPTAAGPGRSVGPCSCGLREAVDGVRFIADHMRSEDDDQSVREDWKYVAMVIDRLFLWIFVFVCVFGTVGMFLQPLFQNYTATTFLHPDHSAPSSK
T1 sequence (P04757 whole entry): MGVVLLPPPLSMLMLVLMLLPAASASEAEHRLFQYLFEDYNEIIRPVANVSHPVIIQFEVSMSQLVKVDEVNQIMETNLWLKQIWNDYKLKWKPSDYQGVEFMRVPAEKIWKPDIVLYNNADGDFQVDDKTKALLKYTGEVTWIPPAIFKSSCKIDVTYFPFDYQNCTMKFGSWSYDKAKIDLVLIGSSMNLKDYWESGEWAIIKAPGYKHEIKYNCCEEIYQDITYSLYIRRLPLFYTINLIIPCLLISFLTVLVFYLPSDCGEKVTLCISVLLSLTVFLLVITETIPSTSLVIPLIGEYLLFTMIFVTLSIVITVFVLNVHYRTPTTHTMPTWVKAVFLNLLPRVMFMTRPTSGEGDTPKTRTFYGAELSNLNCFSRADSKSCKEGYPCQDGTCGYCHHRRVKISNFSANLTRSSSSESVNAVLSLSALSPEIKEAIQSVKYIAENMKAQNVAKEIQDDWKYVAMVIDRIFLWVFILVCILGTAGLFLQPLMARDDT
T1 sequence (P12392 whole entry): as the sequence (P12392 whole entry) above
T2 sequence (P36544 whole entry): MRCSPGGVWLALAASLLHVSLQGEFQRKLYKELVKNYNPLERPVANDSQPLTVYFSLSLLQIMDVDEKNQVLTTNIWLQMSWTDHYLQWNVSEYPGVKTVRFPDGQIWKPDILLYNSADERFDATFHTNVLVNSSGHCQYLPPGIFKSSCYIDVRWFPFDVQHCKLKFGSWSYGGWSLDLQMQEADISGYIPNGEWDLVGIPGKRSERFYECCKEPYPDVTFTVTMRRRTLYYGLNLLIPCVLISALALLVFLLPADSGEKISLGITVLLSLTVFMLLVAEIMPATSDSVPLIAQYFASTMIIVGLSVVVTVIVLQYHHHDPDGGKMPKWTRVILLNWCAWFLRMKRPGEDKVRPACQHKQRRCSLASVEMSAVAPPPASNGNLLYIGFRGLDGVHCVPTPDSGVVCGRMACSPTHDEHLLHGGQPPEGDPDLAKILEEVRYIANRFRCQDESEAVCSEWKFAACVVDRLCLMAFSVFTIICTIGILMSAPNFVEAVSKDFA

SMILES	Ki [1] [µM]	IC50 [2] [µM]	EC50 [4] [µM]	Ki [5] [µM]	Ki [6] [µM]	IC50 [7] [µM]	Activity [8]	Activity [9]	Ratio Ki (Rattus norvegicus [11])	Ratio Ki (Rattus norvegicus [12])	Ratio Ki [13]	IC50 [3] [µM]	Activity [10]
COc1cc2c(cc1O)CN(C)CC2	100	100	> 100									> 100	
c1ccc2c(c1)CCN1CCCC21 (stereo not given)	100	> 100		8.5	100	15						100	
CN1CCc2cc3c(cc2C1)OCO3			> 100	17								> 100	
COc1cc2c(cc1OCc1ccccc1)C1CCCN1CC2 (stereo not given)	300	> 100		50	300	50						11	
COc1cc2c(cc1OCc1ccccc1)CC[N+]1(C)CCCC21 (stereo not given)	300	300		2.1	300	3.1	Dose-dependent effect	inactive					
COC1CC=C2CCN3CCC4=C(CC(=O)OC4)[C@]23C1 (stereo not given in full)	100	100		0.65	25	0.6						100	
COc1cc2c(cc1OCc1ccccc1)CN(C)CC2	300	> 300		15	300	23						30	
COc1cc2c(cc1OC)CN(C)CC2			> 100									> 100	
COc1ccc2c(c1)CC[N+](C)(C)C2	9.3	> 100	4.4	0.68	1.5	1.4							
c1c2c(cc3c1OCO3)C1CCCN1CC2 (stereo not given)	> 100			0.5	9.3	2.3							Active
COc1ccc2c(c1)C1CCCN1CC2 (stereo not given)	100	> 100		1.4	3.3	9.1							Active
COc1cc2c(cc1OC)[C@H]1CCCN1CC2	100	> 100	> 100	2.5	100	16						> 100	
COc1cc2c(cc1OC)C[N+](C)(C)CC2	100	> 300	9	0.63	50	11							
c1c2c(cc3c1OCO3)[C@@H]1CCCN1CC2	> 100	> 100		4.5	100	30							Active
COc1ccc(CC2c3cc(OC)c(OC)cc3CCN2C)cc1OC (stereo not given) [LAUDANOSINE]	> 100	> 100	> 100	100	> 100	> 100						> 100	
COc1cc2c(cc1OC)[C@@H]1CCC[N+]1(C)CC2 (stereo not given in full)	25	> 100	6.5	25	7.5	> 100							
COc1cc2c(cc1OCc1ccccc1)CCN1CCCC21 (stereo not given)	100	100		6.3	300	30						5.7	
COc1cc2c(cc1OC)C1CCCN1CC2 (stereo not given)	100		> 100	4.6		30						> 100	
COc1cc2c(cc1OCc1ccccc1)CCN(C)C2	300	100		2.9	300	24						30	
COc1ccc2c(c1)C1CCC[N+]1(C)CC2 (stereo not given)	9.3	50	1.2	0.23	0.92	1.8							
COc1ccc2c(c1)CCN(C)C2	100	> 100	> 100	2.6	25	6.2						> 100	
COc1ccc2c(c1)CCN1CCCC21 (stereo not given)	> 100	> 100	> 100	25	100	100						> 100	
COc1cc2c(cc1OC)[C@@H]1CCCN1CC2	> 100	> 100	> 100	> 100	> 100	> 100						> 100	
C[N+]1(C)CCc2cc3c(cc2C1)OCO3	50	> 300	2.6	0.38	30	12			80	130			
COc1cc2c(cc1O)C[N+](C)(C)CC2	25	> 100	0.99	0.4	8.9	1.2							

The next lines start with results.

Ki [1] [µM]	IC50 [2] [µM]	EC50 [4] [µM]	Ki [5] [µM]	Ki [6] [µM]	IC50 [7] [µM]	Activity [8]	Activity [9]	Ratio Ki (Rattus norvegicus [11])	Ratio Ki (Rattus norvegicus [12])	Ratio Ki [13]	SMILES	IC50 [3] [µM]	Activity [10]
25	> 100	5.4	25	25	> 100						C[N+]12CCC[C@H]1c1cc3c(cc1CC2)OCO3 (stereo not given in full)		
300	> 300		30	> 300	30						COc1cc2c(cc1OC)C[N+](C)(Cc1ccccc1)CC2 (stereo not given)	2	
> 300	> 300		9.7	> 300	11						CC[N+]1(C)CCc2cc(OC)c(OC)cc2C1 (stereo not given)		Active
300	> 300	> 100	14	300	30						CCC[N+]1(C)CCc2cc(OC)c(OC)cc2C1 (stereo not given)	> 100	
300	300		11	300	5.7	Dose-dependent effect	inactive				COc1cc2c(cc1OCc1ccccc1)C1CCC[N+]1(C)CC2 (stereo not given)		
25	100	5.2	3.6	12	30						COc1ccc2c(c1)CC[N+]1(C)CCCC21 (stereo not given)		
30	30	2.6	0.14	50	0.52			360	210	5	C[N+]12CCCC1c1cc3c(cc1CC2)OCO3 (stereo not given)		
> 300	> 300	> 100	30	300	30						C=CC[N+]1(C)CCc2cc(OC)c(OC)cc2C1 (stereo not given)	> 100	
25	> 100	5.1	2.4	25	7.2						COc1cc2c(cc1OC)[C@H]1CCC[N+]1(C)CC2 (stereo not given in full)		
50	100	7.5	2.4	30	30						COc1cc2c(cc1OC)C1CCC[N+]1(C)CC2 (stereo not given)		
50	> 100	2.2	17	25	50						C[N+]12CCCC1c1ccccc1CC2 (stereo not given)		
30	> 300		4.5	17	30		inactive				COc1cc2c(cc1OCc1ccccc1)C[N+](C)(C)CC2		
